Test results from ChEMBL document CHEMBL1131482 (J Med Chem, 1998).
The source made the active and inactive calls.

What was measured:
Mus musculus [1] = organism: Mus musculus; assay: Analgesic efficacy is expressed as percentage of that morphine, done on mouse.; type: functional
Mus musculus [2] = assay: MNTD:Maximal nontoxic dose of the compound, done on mouse; sc; type: functional
How it was run: (§1)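 Male Swiss-Webster mice dosed sc. The value is the highest dose causing no visible behavioural change (tremors, convulsions, hypomotility etc.), so that treated mice could not be told apart from untreated ones. Behaviour was scored by the Irwin method in groups of at least 10 animals.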

Mus musculus [3] = organism: Mus musculus; assay: Analgesic efficacy is expressed as percentage of that epibatidine, done on mouse.; type: functional
Mus musculus [4] = assay: MAD: minimal dose able to induce a statistically significant increase of the pain threshold, done on mouse; sc; type: functional
How it was run: (§2)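 Mouse hot plate test (52.5 ± 0.1 °C, 45 s cutoff) after sc dosing, in male Swiss-Webster mice. The value is the lowest dose giving a statistically significant rise in pain threshold. Dunnett's two-tailed test compared treated mice at maximum reaction time with pretest time, P < 0.05.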

Mus musculus [5] = assay: Licking latency was measured after 30 min treatment (at dose=5 mg/kg) by using mouse hot plate test; type: functional
How it was run: (§3)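 Male Swiss-Webster mice (22-28 g), 23 ± 1 °C, 12-h light/dark cycle, food and water ad libitum. Hot plate at 52.5 ± 0.1 °C with licking latency as read-out and 45 s cutoff. Mice with pre-drug latency below 12 or over 18 s were rejected. Compounds given sc, 5-12 mice per test. Significance was assessed by Dunnett's two-tailed test, P < 0.05.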

Mus musculus [6] = assay: Licking latency was measured after 15 min treatment (at dose=5 mg/kg) by using mouse hot plate test; type: functional; how it was run: as §3
Mus musculus [7] = assay: Licking latency was measured before treatment (at dose=25 mg/kg) by using mouse hot plate test; type: functional; how it was run: as §3
Mus musculus [8] = assay: Licking latency was measured after 15 min treatment (at dose=25 mg/kg) by using mouse hot plate test; type: functional; how it was run: as §3
Mus musculus [9] = assay: Licking latency was measured before treatment (at dose=5 mg/kg) by using mouse hot plate test; type: functional
How it was run: (§4)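 Male Swiss-Webster mice (22-28 g), 23 ± 1 °C, 12-h light/dark cycle. Hot plate at 52.5 ± 0.1 °C. Mice with pre-drug licking latency below 12 s or over 18 s were rejected. Cutoff 45 s. Compound given sc; latency read before dosing and at 15, 30 and 45 min. 5-12 mice per test.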

Mus musculus [10] = assay: Licking latency was measured after 45 min treatment (at dose=25 mg/kg) by using mouse hot plate test; type: functional; how it was run: as §3
Mus musculus [11] = assay: Licking latency was measured after 45 min treatment (at dose=5 mg/kg) by using mouse hot plate test; type: functional; how it was run: as §3
Mus musculus [12] = assay: Licking latency was measured after 30 min treatment (at dose=25 mg/kg) by using mouse hot plate test; type: functional; how it was run: as §3
TE-671 [13] = assay: Cholinergic interactions was measured with FLIPR device on TE671 cells and given as Intrinsic activity; type: functional, Homo sapiens
How it was run: (§5)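 Cells were plated on poly(ethylenimine)-coated plates and used about 72 h later. Loading was Fluo-3 AM for 1 h at 37 °C, followed by washes in Hepes-salts buffer, pH 7.4. FLIPR recorded Ca2+ fluorescence over 5 min after agonist addition. Responses were normalized to 100 µM nicotine (100%) and unloaded cells (0%), and EC50 and intrinsic activity were derived from concentration-response curves.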

Mus musculus [14] = assay: Minimal dose able to induce a statistically significant increase of the pain threshold, done on mouse; sc; type: functional; how it was run: as §2
K177 cell line [15] = assay: Cholinergic interactions was measured with FLIPR device on […] cells and given as EC50.; type: functional, cell-based; conditions: Homo sapiens; how it was run: as §5
TE-671 [16] = assay: Cholinergic interactions was measured with FLIPR device on TE671 cells and given as Effective dose; type: functional, cell-based; conditions: Homo sapiens; how it was run: as §5
Mus musculus [17] = assay: Maximal nontoxic dose of the compound, done on mouse; sc; type: functional; how it was run: as §1
K177 cell line [18] = assay: Cholinergic interactions was measured with FLIPR device on […] cells and given as Intrinsic activity; type: functional, Homo sapiens; how it was run: as §5
IMR-32 [19] = assay: Cholinergic interactions was measured with FLIPR device on IMR-32 cells of human neuroblastoma clonal line, given as effective dose; type: functional, cell-based; how it was run: as §5
IMR-32 [20] = assay: Cholinergic interactions was measured with FLIPR device on cells of IMR-32 human neuroblastoma clonal line and given as Intrinsic activity; type: functional; how it was run: as §5
Mus musculus [21] = assay: Licking latency was measured after 45 min treatment (at dose=20 mg/kg) by using mouse hot plate test; type: functional; how it was run: as §3
Mus musculus [22] = assay: MAD: minimal dose able to induce a statistically significant increase of the pain threshold, done on mouse; sc; IA= inactive; type: functional, organism-based; how it was run: as §2
Mus musculus [23] = assay: Licking latency was measured after 15 min treatment (at dose=40 mg/kg) by using mouse hot plate test; type: functional; how it was run: as §3
Mus musculus [24] = assay: Licking latency was measured before treatment (at dose=20 mg/kg) by using mouse hot plate test; type: functional; how it was run: as §3
Mus musculus [25] = assay: Licking latency was measured after 15 min treatment (at dose=20 mg/kg) by using mouse hot plate test; type: functional; how it was run: as §3
Mus musculus [26] = assay: Licking latency was measured after 30 min treatment (at dose=20 mg/kg) by using mouse hot plate test; type: functional; how it was run: as §3
Mus musculus [27] = assay: Licking latency was measured after 30 min treatment (at dose=40 mg/kg) by using mouse hot plate test; type: functional; how it was run: as §3
Mus musculus [28] = assay: Licking latency was measured before treatment (at dose=40 mg/kg) by using mouse hot plate test; type: functional; how it was run: as §4
Mus musculus [29] = assay: Licking latency was measured after 45 min treatment (at dose=40 mg/kg) by using mouse hot plate test; type: functional; how it was run: as §3
Mus musculus [30] = assay: Licking latency was measured after 30 min treatment (at dose=10 mg/kg) by using mouse hot plate test; type: functional; how it was run: as §3
Mus musculus [31] = assay: Licking latency was measured after 15 min treatment (at dose=10 mg/kg) by using mouse hot plate test; type: functional; how it was run: as §3
Mus musculus [32] = assay: Licking latency was measured after 45 min treatment (at dose=10 mg/kg) by using mouse hot plate test; type: functional; how it was run: as §3
Mus musculus [33] = assay: Licking latency was measured before treatment (at dose=10 mg/kg) by using mouse hot plate test; type: functional; how it was run: as §3
Mus musculus [34] = assay: Licking latency was measured after 15 min treatment (at dose=25 mg/kg) by using mouse hot plate test (*P<0.01); type: functional; how it was run: as §3
Mus musculus [35] = assay: Licking latency was measured after 30 min treatment (at dose=25 mg/kg) by using mouse hot plate test(*P<0.05); type: functional; how it was run: as §3
Mus musculus [36] = assay: Licking latency was measured after 45 min treatment (at dose=25 mg/kg) by using mouse hot plate test (*P<0.05); type: functional; how it was run: as §3

| Compound | Analgesic efficacy compared to morphine (Mus musculus [1]) [%] | MNTD (Mus musculus [2]) [mg/kg] | Analgesic efficacy compared to epibatidine (Mus musculus [3]) [%] | MAD (Mus musculus [4]) [mg/kg] | Licking latency (Mus musculus [5]) [s] | Licking latency (Mus musculus [6]) [s] | Licking latency (Mus musculus [7]) [s] | Licking latency (Mus musculus [9]) [s] | Licking latency (Mus musculus [11]) [s] | further results |
| --- | --- | --- | --- | --- | --- | --- | --- | --- | --- | --- |
| CN1CC[C@]23c4c5ccc(O)c4O[C@H]2[C@@H](O)C=C[C@H]3[C@H]1C5 [MORPHINE] | 100 | 20 | 122 | 2 |  |  |  |  |  |  |
| CSc1nc(Cl)cc(N2CC3CCC(C2)N3)n1 | 149 | 30 | 182 | 5 | 20.5 | 20.3 | 15.1 | 14.7 | 18.7 | Licking latency (Mus musculus [8]): 40.8 s; Licking latency (Mus musculus [10]): 36.5 s; Licking latency (Mus musculus [12]): 43.8 s |
| Clc1ccc(C2CC3CC[C@H]2N3)cn1 (some centres not stated) [EPIBATIDINE] |  |  |  |  |  |  |  |  |  | Intrinsic activity (TE-671 [13]): 79.5%; Efficacy (Mus musculus [1]): 82%; MAD (Mus musculus [14]): 0.001 mg/kg; EC50 (K177 cell line [15]): 350 nM; EC50 (TE-671 [16]): 1260 nM; MNTD (Mus musculus [17]): 0.007 mg/kg; Intrinsic activity (K177 cell line [18]): 148.1%; EC50 (IMR-32 [19]): 34 nM; Efficacy (Mus musculus [3]): 100%; Intrinsic activity (IMR-32 [20]): 145.6% |
| CCC(=O)N1C2CCC1CN(c1ccc(Cl)nn1)C2 |  | >60 |  |  |  |  |  |  |  | Licking latency (Mus musculus [21]): 18 s; MAD (Mus musculus [22]): inactive; Licking latency (Mus musculus [23]): 17 s; Licking latency (Mus musculus [24]): 13.8 s; Licking latency (Mus musculus [25]): 17.1 s; Licking latency (Mus musculus [26]): 15.6 s; Licking latency (Mus musculus [27]): 16.4 s; Licking latency (Mus musculus [28]): 14.5 s; Licking latency (Mus musculus [29]): 18.4 s |
| Clc1ccnc(N2CC3CCC(C2)N3)n1 | 60 | 15 | 75 | 5 | 17.8 | 20.5 |  | 15 | 15.6 | Licking latency (Mus musculus [30]): 21.2 s; Licking latency (Mus musculus [31]): 26.3 s; Licking latency (Mus musculus [32]): 22.1 s; Licking latency (Mus musculus [33]): 14.6 s |
| Clc1cccnc1N1CC2CCC(C1)N2 | 124 | 40 | 151 | 10 | 20.3 | 21.3 | 15.3 | 13.7 | 18.3 | Licking latency (Mus musculus [8]): 39.2 s; Licking latency (Mus musculus [10]): 27.5 s; Licking latency (Mus musculus [12]): 29.7 s |
| CCN1C2CCC1CN(c1ccc(Cl)nn1)C2 | 61 | 20 | 74 | 10 |  |  | 14.3 |  |  | Licking latency (Mus musculus [30]): 18.4 s; Licking latency (Mus musculus [31]): 19.3 s; Licking latency (Mus musculus [32]): 16.4 s; Licking latency (Mus musculus [34]): 26 s; Licking latency (Mus musculus [33]): 13.2 s; Licking latency (Mus musculus [35]): 20.5 s; Licking latency (Mus musculus [36]): 20.8 s |
